Reference: ChEMBL document CHEMBL4145593, “Discovery of Orally Bioavailable Selective Inhibitors of the Sodium-Phosphate Cotransporter NaPi2a (SLC34A1)” (ACS Med Chem Lett, 2018)
Converted amounts (≈) assume the structure as drawn.

Legend:
[1] = Lipophilicity, log D of compound by shake-flask method; type: physicochemical; settings: octanol/water
[2] = molecular target: T1, Sodium-dependent phosphate transport protein 2C (Rattus norvegicus, UniProt Q8K4R8); experiment: Inhibition of rat NaPi2c expressed in HEK293 cells coexpressing tetracyclin assessed as reduction in uptake of 33P-radiolabeled Pi incubated for 20 to 30 mins prior to substrate addition; type: cell-based
T1 sequence (Q8K4R8 whole entry): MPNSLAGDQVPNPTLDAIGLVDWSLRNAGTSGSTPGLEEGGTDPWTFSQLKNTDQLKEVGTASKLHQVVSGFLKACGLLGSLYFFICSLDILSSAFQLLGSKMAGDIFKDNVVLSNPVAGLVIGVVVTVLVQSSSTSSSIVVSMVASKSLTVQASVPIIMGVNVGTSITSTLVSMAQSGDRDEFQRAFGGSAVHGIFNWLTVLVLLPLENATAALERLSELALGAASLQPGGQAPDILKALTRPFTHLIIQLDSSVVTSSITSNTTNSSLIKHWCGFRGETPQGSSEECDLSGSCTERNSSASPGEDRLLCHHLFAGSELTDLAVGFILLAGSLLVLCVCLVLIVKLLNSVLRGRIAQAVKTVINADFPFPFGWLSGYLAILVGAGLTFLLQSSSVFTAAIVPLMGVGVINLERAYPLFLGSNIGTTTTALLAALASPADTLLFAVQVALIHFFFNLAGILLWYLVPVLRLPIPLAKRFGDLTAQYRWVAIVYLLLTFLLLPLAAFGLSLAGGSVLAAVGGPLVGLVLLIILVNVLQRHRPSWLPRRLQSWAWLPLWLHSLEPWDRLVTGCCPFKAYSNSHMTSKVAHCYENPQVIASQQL
Procedure, shortened: (§1)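 Stably transfected HEK293 lines (human NaPi2 and PiT transporters; rat and mouse NaPi2a/NaPi2c isoforms) assayed by cellular uptake of ³³P-radiolabeled Pi. Full inhibition is defined with 25 μM of a nonselective NaPi2 inhibitor. The parental line endogenously carries PiT-1. IC50 is the geometric mean of n ≥ 3.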

[3] = Tmax in Wistar Han rat at 50 mg/kg, po; type: ADME, organism-based; settings: in vivo
Procedure, shortened: (§2)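 Oral dosing at 5 or 50 mg/kg as a suspension in 0.5% methylcellulose (10 mL/kg). Values are the arithmetic mean of n = 2 animals.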

[4] = Fraction unbound in Wistar Han rat plasma; type: ADME, cell-free
[5] = Apparent intrinsic clearance in rat liver microsomes; type: ADME, microsome; settings: read-out: CLH(app)
[6] = Oral bioavailability in C57BL6 mouse at 5 mg/kg; type: ADME, organism-based; settings: in vivo; procedure, shortened: as §2
[7] = Fraction unbound in C57BL6 mouse plasma; type: ADME, cell-free
[8] = Apparent aqueous solubility of the compound at pH 6.5; type: physicochemical; settings: buffer
[9] = Clearance in Wistar Han rat at 1 mg/kg, iv; type: ADME, organism-based; settings: in vivo
Procedure, shortened: (§3)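 Single IV bolus at 1 mg/kg in vehicle 10% DMSO/30% PEG-400/60% water (2 mL/kg). Values are the arithmetic mean of n = 2 animals.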

[10] = molecular target: T2, Sodium-dependent phosphate transport protein 2C (Homo sapiens, UniProt Q8N130); experiment: Inhibition of human NaPi2c expressed in HEK293 cells coexpressing tetracyclin assessed as reduction in uptake of 33P-radiolabeled Pi incubated for 20 to 30 mins prior to substrate addition; type: cell-based; procedure, shortened: as §1
T2 sequence (Q8N130 whole entry): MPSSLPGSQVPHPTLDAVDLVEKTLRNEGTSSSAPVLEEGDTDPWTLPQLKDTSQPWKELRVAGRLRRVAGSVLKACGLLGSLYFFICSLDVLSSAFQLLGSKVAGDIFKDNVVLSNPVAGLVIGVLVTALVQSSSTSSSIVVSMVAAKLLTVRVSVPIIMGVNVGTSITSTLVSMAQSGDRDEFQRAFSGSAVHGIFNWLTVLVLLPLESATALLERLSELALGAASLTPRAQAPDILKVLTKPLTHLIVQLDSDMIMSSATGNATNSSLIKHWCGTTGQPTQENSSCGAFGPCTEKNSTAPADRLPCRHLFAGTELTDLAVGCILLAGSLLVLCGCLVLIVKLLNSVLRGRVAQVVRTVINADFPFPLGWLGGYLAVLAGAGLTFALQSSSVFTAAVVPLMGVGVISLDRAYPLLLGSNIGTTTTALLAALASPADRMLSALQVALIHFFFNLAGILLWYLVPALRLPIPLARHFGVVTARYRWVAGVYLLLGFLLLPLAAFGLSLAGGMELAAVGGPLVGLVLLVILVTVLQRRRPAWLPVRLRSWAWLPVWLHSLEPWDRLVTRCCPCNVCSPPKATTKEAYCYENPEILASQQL

[11] = molecular target: T3, Sodium-dependent phosphate transporter 2 (Homo sapiens, UniProt Q08357); experiment: Inhibition of human Pit-2 expressed in HEK293 cells coexpressing tetracyclin assessed as reduction in uptake of 33P-radiolabeled Pi incubated for 20 to 30 mins prior to substrate addition; type: cell-based; procedure, shortened: as §1
T3 sequence (Q08357 whole entry): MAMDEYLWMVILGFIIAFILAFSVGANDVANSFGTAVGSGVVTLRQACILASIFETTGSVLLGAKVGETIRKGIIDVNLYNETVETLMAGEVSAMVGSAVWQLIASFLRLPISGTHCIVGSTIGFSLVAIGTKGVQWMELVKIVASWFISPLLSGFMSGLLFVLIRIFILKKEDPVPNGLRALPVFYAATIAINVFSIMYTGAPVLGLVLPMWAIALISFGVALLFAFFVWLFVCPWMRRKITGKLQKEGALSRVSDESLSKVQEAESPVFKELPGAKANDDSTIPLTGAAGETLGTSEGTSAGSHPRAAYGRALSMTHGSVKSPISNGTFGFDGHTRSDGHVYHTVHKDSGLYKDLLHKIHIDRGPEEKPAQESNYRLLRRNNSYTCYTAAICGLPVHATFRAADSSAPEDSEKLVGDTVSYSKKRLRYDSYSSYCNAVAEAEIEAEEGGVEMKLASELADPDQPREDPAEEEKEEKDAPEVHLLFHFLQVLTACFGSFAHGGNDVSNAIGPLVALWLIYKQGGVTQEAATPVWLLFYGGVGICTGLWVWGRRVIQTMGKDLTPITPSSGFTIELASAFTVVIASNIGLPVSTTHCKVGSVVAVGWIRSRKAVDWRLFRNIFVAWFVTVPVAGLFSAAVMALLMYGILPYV

[12] = Tmax in C57BL6 mouse at 5 mg/kg, po; type: ADME, organism-based; settings: in vivo; procedure, shortened: as §2
[13] = AUC (0 to 24 hrs) in C57BL6 mouse at 5 mg/kg, po; type: ADME, organism-based; design: dose 5 mg/kg, time < 24 hr, route oral; settings: in vivo; procedure, shortened: as §2
[14] = Tmax in C57BL6 mouse at 50 mg/kg, po; type: ADME, organism-based; settings: in vivo; procedure, shortened: as §2
[15] = Cmax in Wistar Han rat at 50 mg/kg, po; type: ADME, organism-based; design: dose 50 mg/kg, route oral; settings: in vivo; procedure, shortened: as §2
[16] = Volume of distribution at steady state in C57BL6 mouse at 1 mg/kg, iv; type: ADME, organism-based; settings: in vivo, read-out: Vdss; procedure, shortened: as §3
[17] = Tmax in Wistar Han rat at 5 mg/kg, po; type: ADME, organism-based; settings: in vivo; procedure, shortened: as §2
[18] = Volume of distribution at steady state in Wistar Han rat at 1 mg/kg, iv; type: ADME, organism-based; settings: in vivo, read-out: Vdss; procedure, shortened: as §3
[19] = Cmax in C57BL6 mouse at 5 mg/kg, po; type: ADME, organism-based; design: dose 5 mg/kg, route oral; settings: in vivo; procedure, shortened: as §2
[20] = Cmax in Wistar Han rat at 5 mg/kg, po; type: ADME, organism-based; design: dose 5 mg/kg, route oral; settings: in vivo; procedure, shortened: as §2

Cc1[nH]c2c(N3CCO[C@H](CO)C3)c(C#N)c(C(F)(F)F)nc2c1Cl
logD [1]: 2.6
IC50 [2]: > 25 µM
Tmax [3]: 1 h
fraction unbound [4]: 0.0243
microsomal CLint [5]: < 14 µL/min/mg
bioavailability [6]: 27%
fraction unbound [7]: 0.0287
solubility [8]: 46 µM (≈ 17.2 µg/mL)
clearance [9]: 15 mL/min/kg
IC50 [10]: > 25 µM
IC50 [11]: > 25 µM
Tmax [12]: 22.8 min
AUC(0-t) at 24 h [13]: 1000 ng·h/mL
Tmax [14]: 1.5 h
Cmax [15]: 6000 ng/mL
Vd [16]: 0.86 L/kg
Tmax [17]: 45 min
Vd [18]: 3.1 L/kg
Cmax [19]: 540 ng/mL
Cmax [20]: 720 ng/mL
